Results from ChEMBL document CHEMBL3616402, “A novel series of indazole-/indole-based glucagon receptor antagonists” (Bioorg Med Chem Lett, 2015).
Active and inactive are the calls of the source. The calls are words filed in the database; no cut-off is given here.

Key:
Glucagon receptor [1] = molecular target: T1, Glucagon receptor (Homo sapiens, UniProt P47871); experiment: Displacement of [125I]glucagon from human glucagon receptor expressed in CHO cell membranes
How it was run: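 Binding: displacement of [125I]glucagon from human GCGR in membranes prepared from a CHO cell line stably expressing hGCGR; IC50 reported in nM.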

Glucagon receptor [2] = molecular target: T1, Glucagon receptor; experiment: Antagonist activity against human glucagon receptor expressed in CHO cells assessed as reduction in glucagon-induced cAMP production; format: functional, cell-based
[3] = molecular target: T2, Gastric inhibitory polypeptide receptor (Homo sapiens, UniProt P48546); experiment: Antagonist activity against human glucose dependent insulinotropic peptide receptor by cAMP accumulation assay; format: functional
T2 sequence (P48546 whole entry): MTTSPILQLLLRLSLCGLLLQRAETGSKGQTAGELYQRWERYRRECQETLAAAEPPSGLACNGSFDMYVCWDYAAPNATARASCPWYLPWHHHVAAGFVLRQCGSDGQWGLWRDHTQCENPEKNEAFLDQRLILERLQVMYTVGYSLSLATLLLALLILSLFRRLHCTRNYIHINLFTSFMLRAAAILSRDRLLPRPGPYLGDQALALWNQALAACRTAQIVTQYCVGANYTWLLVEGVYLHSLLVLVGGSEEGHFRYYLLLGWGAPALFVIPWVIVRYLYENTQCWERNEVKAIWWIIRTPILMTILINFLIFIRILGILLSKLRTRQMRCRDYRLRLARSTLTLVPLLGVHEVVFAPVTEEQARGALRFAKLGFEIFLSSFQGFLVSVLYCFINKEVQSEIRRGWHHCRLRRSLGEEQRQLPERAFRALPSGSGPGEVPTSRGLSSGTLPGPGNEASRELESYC
How it was run: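 Selectivity counter-screen: cAMP production measured in CHO cells expressing human GIPR; IC50 (potency) determined.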

Homo sapiens = species: Homo sapiens; experiment: Selectivity index, ratio of IC50 for human glucose dependent insulinotropic peptide receptor to IC50 for human glucagon receptor
[4] = Plasma clearance in Wistar rat at 0.5 mg/kg, iv or 2 mg/kg, po; format: ADME, organism-based
How it was run: (§1)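 Wistar rats given 0.5 mg/kg iv and 2 mg/kg po; plasma concentration–time profiles used to derive plasma clearance, steady-state volume of distribution, half-life and dose-normalized AUC (µM·h·kg/mg).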

[5] = Volume of distribution at steady state in Wistar rat at 0.5 mg/kg, iv or 2 mg/kg, po; format: ADME, organism-based; conditions: in vivo, read-out: Vdss; how it was run: as §1
[6] = Half life in Wistar rat at 0.5 mg/kg, iv or 2 mg/kg, po; format: ADME, organism-based; conditions: in vivo; how it was run: as §1
Rattus norvegicus = experiment: Dose normalized AUC in Wistar rat at 0.5 mg/kg, iv or 2 mg/kg, po; format: ADME, organism-based; conditions: in vivo; how it was run: as §1
[7] = Oral bio availability in Wistar rat 2 mg/kg; format: ADME, organism-based; conditions: in vivo
How it was run: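 Oral bioavailability from Wistar rats dosed 2 mg/kg po with 0.5 mg/kg iv reference dose; F (%) from plasma exposure.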

Mus musculus [8] = experiment: Reduction in glucagon-induced glucose excursion in glucagon receptor humanized mouse model of acute glucagon challenge model at 1 to 10 mg/kg, po dosed 1 hr before glucagon challenge; format: functional, organism-based
How it was run: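 hGCGR-humanized mice given compound orally at 1, 3 or 10 mg/kg one hour prior to IP glucagon (15 µg/kg); blood glucose followed as change from time 0.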

[9] = Drug level in glucagon-induced glucose excursion in glucagon receptor humanized mouse model of acute glucagon challenge model at 1 mg/kg, po dosed 1 hr before glucagon challenge and measured after 60 mins post dose; format: ADME, organism-based; conditions: in vivo, read-out: Drug uptake
How it was run: (§2)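 Glucagon-receptor-humanized (hGCGR) mice dosed orally at 1, 3 or 10 mg/kg one hour before IP glucagon challenge (15 µg/kg); drug level measured at 60 min.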

[10] = Drug level in glucagon-induced glucose excursion in glucagon receptor humanized mouse model of acute glucagon challenge model at 3 mg/kg, po dosed 1 hr before glucagon challenge and measured after 60 mins post dose; format: ADME, organism-based; conditions: in vivo, read-out: Drug uptake; how it was run: as §2
[11] = Drug level in glucagon-induced glucose excursion in glucagon receptor humanized mouse model of acute glucagon challenge model at 10 mg/kg, po dosed 1 hr before glucagon challenge and measured after 60 mins post dose; format: ADME, organism-based; conditions: in vivo, read-out: Drug uptake; how it was run: as §2
Mus musculus [12] = experiment: Reduction in blood glucose levels in glucagon receptor humanized ob/ob mouse acute model at 3 mg/kg, po after 1 to 6 hrs; format: functional, organism-based
How it was run: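 hGCGR ob/ob mice (N = 10–12 per group) dosed orally at 3 mg/kg at 0 h with food removed at 0 h; ambient blood glucose monitored over 6 h versus vehicle control, significance at each time point.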

[13] = Drug level in glucagon receptor humanized ob/ob mouse acute model at 3 mg/kg, po after 1 hrs; format: ADME, organism-based; conditions: in vivo, read-out: Drug uptake
[14] = Drug level in glucagon receptor humanized ob/ob mouse acute model at 3 mg/kg, po after 3 hrs; format: ADME, organism-based; conditions: in vivo, read-out: Drug uptake

T1 sequence (P47871 whole entry): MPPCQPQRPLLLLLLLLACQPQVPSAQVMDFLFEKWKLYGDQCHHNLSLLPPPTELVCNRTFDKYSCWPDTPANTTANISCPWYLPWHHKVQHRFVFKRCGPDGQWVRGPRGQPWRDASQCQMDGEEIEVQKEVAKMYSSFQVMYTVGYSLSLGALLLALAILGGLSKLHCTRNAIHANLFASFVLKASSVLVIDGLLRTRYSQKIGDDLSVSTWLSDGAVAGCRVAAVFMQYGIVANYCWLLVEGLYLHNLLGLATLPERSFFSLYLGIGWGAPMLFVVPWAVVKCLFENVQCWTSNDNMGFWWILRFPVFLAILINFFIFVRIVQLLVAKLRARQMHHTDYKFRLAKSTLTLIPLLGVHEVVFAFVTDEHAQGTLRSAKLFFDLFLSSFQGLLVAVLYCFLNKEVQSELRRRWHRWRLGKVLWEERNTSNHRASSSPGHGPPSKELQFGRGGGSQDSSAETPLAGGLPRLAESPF

IC50 (Glucagon receptor [1]): 2.6 nM
IC50 (Glucagon receptor [2]): 7.6 nM
IC50 [3]: 1300 nM
Ratio IC50 (Homo sapiens): 170
clearance [4]: 6.3 mL/min/kg
Vd [5]: 0.65 L/kg
half-life [6]: 1.5 h
AUC/dose (Rattus norvegicus): 2 µM·kg·h/mg
bioavailability [7]: 44%
concentration at 1 h [9]: 180 nM
concentration at 1 h [10]: 500 nM
concentration at 1 h [11]: 2540 nM
concentration at 1 h [13]: 400 nM
concentration at 3 h [14]: 280 nM
SMILES: COc1ccc(C(F)(F)F)cc1-c1nn(C(C)c2ccc(C(=O)NCCC(=O)O)cc2)c2cc(-c3ccc(C)cc3)ccc12 (stereo unspecified)
inhibition (Mus musculus [8]): Active
inhibition (Mus musculus [12]): Active
